# From PubChem
# An excerpt weighted towards active compounds, which were near 3.1% of everything screened.
# miR122 inh: miR-122 Renilla sensor signal increase in Huh7, primary screen, miR-122 inhibitor project, cell-based, single point, plate reader; Huh7 miR-122 Renilla luciferase sensor, 48 h; neutral wells = 0, positive control = 100; activation (reporter increase), % at 12.5 µM; actives 0.3% (n = 340,000);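 active = mean replicate activation score at least 90 and every replicate individually at or above 90; inconclusive = only one of the two criteria met; inactive = neither criterion met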;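 also: higher luciferase means less miR-122 activity so hits act as miR-122 inhibitors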
# Cneo AK release: Cryptococcus neoformans cell lysis inducers, primary screen, AK release luminescence, single concentration; C. neoformans lysis, adenylate kinase release luminescence, 4 h; normalised: neutral wells 0, clomiphene wells 100; AID 651654, 2012; actives 0.2% (n = 360,000); lysis activity, % at 15 µM;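 active = mean lysis activity across replicates of at least 80%, whatever share of replicates individually reach that level; inactive = mean lysis activity below 80%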
#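 Signal: Adenylate kinase release luminescence | Assay system: Log-phase Cryptococcus neoformans yeast cells | Input: Cells at 5 × 10^6 per mL | Buffer or medium: Fresh YPD growth medium | Compound: Single dose | Schedule: Static 4 h at 37 °C with compound, 1 h detection | Controls: Clomiphene | Read-out: Luminescence rise reflecting yeast cell lysis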
# Ecoli rRNA inh: reduced GFP signal of wild-type E. coli, primary screen, bacterial rRNA inhibitor project, GFP/RFP fluorescence, OD600, single point; E. coli WT GFP vs humanized-ribosome RFP mutants, 24 h; hits give low values; DMSO median 0, no signal -100; actives 1.6% (n = 350,000); GFP signal change (wild-type ribosome), % (no concentration beside the values);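 active = significant combined selectivity score with lowered wild-type GFP, culture density cut under 30%, mutant RFP and density less affected; inactive = any of these conditions unmet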
# F508del corr: F508del CFTR correction, initial screen, CFBE line, single point; CFBE cells, YFP halide quenching; stimulated with forskolin plus potentiator P3; % fluorescence drop versus neutral controls; actives 0.36% (n = 350,000); activity (quench increase), % at 7.58 µM;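 active = mean added fluorescence quench of at least 8% versus neutral control, with both replicates also reaching 8%; inconclusive = only one of the mean or replicate conditions met; inactive = mean below 8% and not both replicates reaching 8%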;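 also: cells transiently co-express mutant CFTR-F508del with the halide-sensitive YFP; corrector assay measuring rescue of mutant channel to the surface after 24 h compound exposure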
# HIV Env fusion: inhibitors of HIV-1 Env-driven cell-cell fusion, primary screen, HeLa-JRFL effector, CEM21 target cells, luciferase; AID 651610, 2012; inhibition, % at 12.3 µM; actives 1.1% (n = 360,000);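 active = mean replicate inhibition score of at least 50 and every replicate individually at or above 50; inconclusive = only one of the two criteria met; inactive = mean below 50 and not all replicates reaching 50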;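 also: 0% = plate neutral controls and 100% = maraviroc near 300 nM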
# GSIS activator: GLuc luminescence reporter in INS-1E cells, primary screen for activators of glucose-dependent secretion of insulin; INS-1E GLuc reporter insulin secretion, 2-3 h; activation, % at 16.6 µM; actives 0.61% (n = 370,000); AID 743287, 2014;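 active = lowest replicate activation of at least 40%, so every replicate reaches that level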;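 also: 0% = median of neutral control wells and 100% = median of IBMX positive control wells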
# The depositor's hits bear a star; ? = inconclusive; . = no result given; [ ] = another dose, or the depositor's remark.
SMILES,miR122 inh,Cneo AK release,Ecoli rRNA inh,F508del corr,HIV Env fusion,GSIS activator
C[C@H]1CCCCO[C@@H](CN(C)C(=O)Nc2ccc3c(c2)OCO3)[C@@H](C)CN([C@@H](C)CO)C(=O)c2cc(NC(=O)Nc3ccccc3)ccc2O1,5[16.7 µM],-1,0,0,-6[16.7 µM],13
CC(C)NC(=O)N(C)C[C@@H]1Oc2c(NS(=O)(=O)c3cn(C)cn3)cccc2C(=O)N([C@H](C)CO)C[C@H]1C,2[16.7 µM],3,1,1,14[16.7 µM],1
NC(=S)NN=Cc1nccc2ccccc12,-7,0,0,9.7*,47,22
COc1ccc(/C=C2\SC(N3CCCCC3)=NC2=O)cc1OC,-5,-4,-18,1,-10,66*
COc1ccc(/C=N/NC(=O)Cn2nnc3ccccc32)cc1OC,.,.,1,.,9,70*
O=C(C1CC1)N1CCCCN2[C@@H](CO)[C@@H](c3ccc(-c4ccncc4)cc3)[C@@H]2C1,7[16.7 µM],-3,.,0,.,.
CCOc1ccc(Oc2ccc(S(=O)(=O)N3CCOCC3)cc2NC(=O)C2=COCCO2)cc1,1,4,-1,-2,1,-21
O=C1C=C(c2ccc(F)cc2OCc2ccccc2)C[C@@H](c2ccc(Cl)cc2)C1,-5,-2,2,2,76*,-2
C[C@@H]1CCCCO[C@H](CN(C)C(=O)Nc2ccc3c(c2)OCO3)[C@H](C)CN([C@H](C)CO)C(=O)c2cc(NC(=O)CCC(F)(F)F)ccc2O1,2[16.7 µM],-2,-1,1,45[16.7 µM],-14
Cn1c(C(=O)O)c(CC(=O)Nc2ccccc2F)c2ccccc21,-3,6,.,.,-39,.
C[C@H]1CCCCO[C@H](CN(C)C(=O)Nc2ccc(C(F)(F)F)cc2)[C@@H](C)CN([C@@H](C)CO)C(=O)c2cc(NC(=O)Cc3ccccc3)ccc2O1,-14[16.7 µM],-1,4,4,66*[16.7 µM],2
CO[C@@H]1CN(C)C(=O)c2cc(NC(=O)c3cnccn3)ccc2OC[C@H](C)N(CC2CC2)C[C@H]1C,.,.,0,1,.,7
C[C@H]1CCCCO[C@@H](CN(C)S(=O)(=O)c2ccc(Cl)cc2)[C@@H](C)CN([C@@H](C)CO)C(=O)c2cc(NS(=O)(=O)c3ccc(F)cc3)ccc2O1,17[16.7 µM],3,1,1,11[16.7 µM],7
CCOc1ncccc1C(=O)Nc1cccc(S(=O)(=O)NC2=NCCC2)c1,.,1,-5,7,.,55*
C[C@@H]1CN([C@H](C)CO)C(=O)c2cccc(N(C)C)c2O[C@@H]1CN(C)Cc1ccc(Oc2ccccc2)cc1,-4[16.7 µM],-2,-3,0,6[16.7 µM],-5
O=C(CSc1nc(O)cc(=O)n1-c1ccccc1)Nc1nc2ccccc2s1,-3,-1,-5,.,67*,-15
O=S(=O)(c1ccc2c(c1)OCCO2)N1CCC(c2nc3ccc(Cl)cc3[nH]2)CC1,1,-9,.,.,55*,-37
COc1ccc2c3c(n(C)c2c1)[C@@H](CO)N(CC1CCCC1)CC31CCN(C(=O)Nc2ccccc2)CC1,.,.,0,2,.,-13
COc1ccc(NC(=O)Nc2ccc3c(c2)CC(=O)N([C@@H](C)CO)C[C@H](C)[C@@H](CN(C)C(=O)Nc2cccc4ccccc24)O3)cc1,2[16.7 µM],0,-1,-2,1[16.7 µM],2
O=C(CN1C(=O)c2ccccc2S1(=O)=O)c1ccc(F)cc1,-3,-1,11,5,?,-4
CC(=O)N1C[C@@H]2C(c3ccccc3)[C@H](C1)N2S(C)(=O)=O (some centres undefined),.,.,1,.,.,-1
CCN(CC(=O)Nc1c(F)cccc1F)C(=O)C1CC1,-6,0,5,8.4*,.,-2
CCN(CC)CCC(=O)Nc1cccc2c1C(=O)c1ccccc1C2=O,-11,-1,-47,24*,-52,.
CC(C)NC(=O)N(C)C[C@@H]1OCCCC[C@@H](C)Oc2ccc(NC(=O)c3ccccc3)cc2C(=O)N([C@H](C)CO)C[C@@H]1C,-5[16.7 µM],111*,-2,0,0[16.7 µM],16
COc1ccccc1NC(=S)NC1CCCCC1,9,5,.,.,3,8
SMILES,miR122 inh,Cneo AK release,Ecoli rRNA inh,F508del corr,HIV Env fusion,GSIS activator
C[C@H]1CCCCO[C@H](CN(C)S(=O)(=O)c2ccccc2)[C@@H](C)CN([C@@H](C)CO)C(=O)c2cc(N(C)C)ccc2O1,-3[16.7 µM],-2,-5,-4,2[16.7 µM],-1
COc1ccccc1N1CCN(C(=O)NCc2ccc(Cl)cc2)CC1,.,-1,-24,-1,-15,-18
C[C@H](O)C#Cc1cnc2c(c1)C(=O)N([C@H](C)CO)C[C@@H](C)[C@H](CN(C)C(=O)c1ccccc1F)O2,-3[16.7 µM],-9,3,0,3[16.7 µM],27
CCC(=O)Nc1ccc2c(c1)C(=O)N(C)C[C@@H](OC)[C@H](C)CN(Cc1ccccn1)[C@H](C)CO2,-2[16.7 µM],43,-3,0,4[16.7 µM],3
CCC(=O)Nc1ccc2c(c1)C(=O)N(C)C[C@@H](OC)[C@H](C)CN[C@@H](C)CO2,16[16.7 µM],102*,2,1,.,-11
COc1ccc(OC)c(N/C(N)=N/c2nc(C)cc(C)n2)c1,12,-2,9,8.9*,-1,7
CCCCC#Cc1ccccc1COC[B-](F)(F)F,.,.,-10,0,8,73*
CCOC(=O)c1sc2nc(Cc3ccc(Cl)cc3)[nH]c(=S)c2c1C,.,.,5,12*,13,5
Cc1ccc(S(=O)(=O)N2C[C@H]3[C@H]4C(=O)N(c5ccccc5)C(=O)[C@H]4C[C@H](OC(=O)Nc4c(C)noc4C)[C@@]3(O)C2)cc1,1,0,-2.8*,1,9,-4
